Assay results as given in ChEMBL document CHEMBL4689842, “EUbOPEN Chemogenomics Library wave 1” (2021).

System: Fibroblast
Assay: Multiplex assay against human fibroblast
Type: toxicity, cell-based
Method in brief: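 Imaging took place on a CQ1 microscope at 37°C and 5% CO2 once compound had been added to live cells stained at seeding with Hoechst33342, BioTracker Green Microtubule Cytoskeleton Dye, MitoTracker Red and Annexin V Alexa Fluor 680. CellPathfinder machine-learning gating classed cells as Hoechst high-intensity objects or normal cells, classed normal cells as having healthy, pyknosed or fragmented nuclei, and classed pyknosed cells as mitotic or apoptotic. Tubulin, mitochondrial-mass and membrane-permeability phenotypes are per cents of the healthy-nucleus cells.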

[1] = 12 h, 1 µM, compound concentration 1 uM, replicate 1
[2] = 12 h, 1 µM, compound concentration 1 uM, replicate 2
[3] = 12 h, 10 µM, compound concentration 10 uM, replicate 1
[4] = 12 h, 10 µM, compound concentration 10 uM, replicate 2
[5] = 24 h, 1 µM, compound concentration 1 uM, replicate 1
[6] = 24 h, 1 µM, compound concentration 1 uM, replicate 2
[7] = 24 h, 10 µM, compound concentration 10 uM, replicate 1
[8] = 24 h, 10 µM, compound concentration 10 uM, replicate 2
[9] = 48 h, 1 µM, compound concentration 1 uM, replicate 1
[10] = 48 h, 1 µM, compound concentration 1 uM, replicate 2
[11] = 48 h, 10 µM, compound concentration 10 uM, replicate 1
[12] = 48 h, 10 µM, compound concentration 10 uM, replicate 2

COc1cc(N2CCN(C)CC2)ccc1Nc1ncc2c(n1)N(C)c1ccccc1C(=O)N2C
Population Apoptotic (%) [1]: 58%
Population Fragmented Nuclei (%) [1]: 25%
Population Healthy Nuclei (%) [1]: 41%
Population Hoechst High Intensity Objects (%) [1]: 11%
Population Membrane Permeable-Phenotype (%) [1]: 14%
Population Mitochondria Different-Phenotype (%) [1]: 12%
Population Mitotic Cells (%) [1]: 41%
Population Normal (%) [1]: 88%
Population Pyknosed Nuclei (%) [1]: 32%
Population Tubulin-Different-Phenotype (%) [1]: 28%
Total Cell Count [1]: 135
Population Apoptotic (%) [2]: 40%
Population Fragmented Nuclei (%) [2]: 5%
Population Healthy Nuclei (%) [2]: 82%
Population Hoechst High Intensity Objects (%) [2]: 4%
Population Membrane Permeable-Phenotype (%) [2]: 9%
Population Mitochondria Different-Phenotype (%) [2]: 21%
Population Mitotic Cells (%) [2]: 60%
Population Normal (%) [2]: 95%
Population Pyknosed Nuclei (%) [2]: 12%
Population Tubulin-Different-Phenotype (%) [2]: 15%
Total Cell Count [2]: 104
Population Apoptotic (%) [3]: 65%
Population Fragmented Nuclei (%) [3]: 32%
Population Healthy Nuclei (%) [3]: 38%
Population Hoechst High Intensity Objects (%) [3]: 20%
Population Membrane Permeable-Phenotype (%) [3]: 17%
Population Mitochondria Different-Phenotype (%) [3]: 35%
Population Mitotic Cells (%) [3]: 34%
Population Normal (%) [3]: 79%
Population Pyknosed Nuclei (%) [3]: 28%
Population Tubulin-Different-Phenotype (%) [3]: 82%
Total Cell Count [3]: 127
Population Apoptotic (%) [4]: 66%
Population Fragmented Nuclei (%) [4]: 15%
Population Healthy Nuclei (%) [4]: 61%
Population Hoechst High Intensity Objects (%) [4]: 5%
Population Membrane Permeable-Phenotype (%) [4]: 21%
Population Mitochondria Different-Phenotype (%) [4]: 96%
Population Mitotic Cells (%) [4]: 33%
Population Normal (%) [4]: 94%
Population Pyknosed Nuclei (%) [4]: 23%
Population Tubulin-Different-Phenotype (%) [4]: 100%
Total Cell Count [4]: 42
Population Apoptotic (%) [5]: 60%
Population Fragmented Nuclei (%) [5]: 22%
Population Healthy Nuclei (%) [5]: 57%
Population Hoechst High Intensity Objects (%) [5]: 10%
Population Membrane Permeable-Phenotype (%) [5]: 17%
Population Mitochondria Different-Phenotype (%) [5]: 6%
Population Mitotic Cells (%) [5]: 39%
Population Normal (%) [5]: 89%
Population Pyknosed Nuclei (%) [5]: 19%
Population Tubulin-Different-Phenotype (%) [5]: 26%
Total Cell Count [5]: 159
Population Apoptotic (%) [6]: 50%
Population Fragmented Nuclei (%) [6]: 9%
Population Healthy Nuclei (%) [6]: 75%
Population Hoechst High Intensity Objects (%) [6]: 6%
Population Membrane Permeable-Phenotype (%) [6]: 6%
Population Mitochondria Different-Phenotype (%) [6]: 12%
Population Mitotic Cells (%) [6]: 50%
Population Normal (%) [6]: 93%
Population Pyknosed Nuclei (%) [6]: 14%
Population Tubulin-Different-Phenotype (%) [6]: 6%
Total Cell Count [6]: 101
Population Apoptotic (%) [7]: 60%
Population Fragmented Nuclei (%) [7]: 38%
Population Healthy Nuclei (%) [7]: 52%
Population Hoechst High Intensity Objects (%) [7]: 20%
Population Membrane Permeable-Phenotype (%) [7]: 5%
Population Mitochondria Different-Phenotype (%) [7]: 43%
Population Mitotic Cells (%) [7]: 40%
Population Normal (%) [7]: 79%
Population Pyknosed Nuclei (%) [7]: 9%
Population Tubulin-Different-Phenotype (%) [7]: 74%
Total Cell Count [7]: 140
Population Apoptotic (%) [8]: 76%
Population Fragmented Nuclei (%) [8]: 11%
Population Healthy Nuclei (%) [8]: 63%
Population Hoechst High Intensity Objects (%) [8]: 8%
Population Membrane Permeable-Phenotype (%) [8]: 30%
Population Mitochondria Different-Phenotype (%) [8]: 93%
Population Mitotic Cells (%) [8]: 23%
Population Normal (%) [8]: 91%
Population Pyknosed Nuclei (%) [8]: 25%
Population Tubulin-Different-Phenotype (%) [8]: 66%
Total Cell Count [8]: 44
Population Apoptotic (%) [9]: 54%
Population Fragmented Nuclei (%) [9]: 34%
Population Healthy Nuclei (%) [9]: 58%
Population Hoechst High Intensity Objects (%) [9]: 14%
Population Membrane Permeable-Phenotype (%) [9]: 19%
Population Mitochondria Different-Phenotype (%) [9]: 1%
Population Mitotic Cells (%) [9]: 45%
Population Normal (%) [9]: 85%
Population Pyknosed Nuclei (%) [9]: 7%
Population Tubulin-Different-Phenotype (%) [9]: 29%
Total Cell Count [9]: 176
Population Apoptotic (%) [10]: 100%
Population Fragmented Nuclei (%) [10]: 25%
Population Healthy Nuclei (%) [10]: 72%
Population Hoechst High Intensity Objects (%) [10]: 7%
Population Membrane Permeable-Phenotype (%) [10]: 10%
Population Mitotic Cells (%) [10]: 0%
Population Normal (%) [10]: 92%
Population Pyknosed Nuclei (%) [10]: 1%
Population Tubulin-Different-Phenotype (%) [10]: 28%
Total Cell Count [10]: 83
Population Apoptotic (%) [11]: 85%
Population Fragmented Nuclei (%) [11]: 49%
Population Healthy Nuclei (%) [11]: 45%
Population Hoechst High Intensity Objects (%) [11]: 28%
Population Membrane Permeable-Phenotype (%) [11]: 7%
Population Mitochondria Different-Phenotype (%) [11]: 12%
Population Mitotic Cells (%) [11]: 14%
Population Normal (%) [11]: 71%
Population Pyknosed Nuclei (%) [11]: 4%
Population Tubulin-Different-Phenotype (%) [11]: 44%
Total Cell Count [11]: 201
Population Apoptotic (%) [12]: 100%
Population Fragmented Nuclei (%) [12]: 39%
Population Healthy Nuclei (%) [12]: 58%
Population Hoechst High Intensity Objects (%) [12]: 18%
Population Membrane Permeable-Phenotype (%) [12]: 5%
Population Mitochondria Different-Phenotype (%) [12]: 8%
Population Mitotic Cells (%) [12]: 0%
Population Normal (%) [12]: 81%
Population Pyknosed Nuclei (%) [12]: 2%
Population Tubulin-Different-Phenotype (%) [12]: 62%
Total Cell Count [12]: 188
